Measured values reported in ChEMBL document CHEMBL1177864, “Synthesis and biological evaluation of some thio containing pyrrolo [2,3-d]pyrimidine derivatives for their anti-inflammatory and anti-microbial activities” (2010).
In brackets after ≈: the same amount, converted by molar mass. Activity calls are given as the source filed them. The calls are words filed in the database; no cut-off is given here.

Legend:
Mycolicibacterium phlei [1] = experiment: Antimicrobial activity against Mycobacterium phlei ATCC 10142 at 4 ug/disk by disk diffusion method; format: functional, organism-based
Pseudomonas aeruginosa [2] = experiment: Antimicrobial activity against Pseudomonas aeruginosa ATCC […] at 4 ug/disk by disk diffusion method; format: functional, organism-based
Escherichia coli [3] = experiment: Antimicrobial activity against Escherichia coli ATCC 25922 at 4 ug/disk by disk diffusion method; format: functional, organism-based
Candida albicans [4] = experiment: Antimicrobial activity against Candida albicans ATCC 10231 after 48 hrs by microdilution assay; format: functional; conditions: ATCC 10231, 48 h
Procedure, shortened: (§1)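 MIC by microdilution following NCCLS 1997 guidelines. Compounds were serially two-fold diluted in DMSO from 1024 down to […], mixed with sterile nutrient agar, and inoculum was added to each well. MIC was read as the lowest concentration giving complete absence of macroscopic growth. Controls were DMSO, organism alone and medium alone. Bacteria were precultured on MHA at 37 °C overnight; Candida on SDA at 35 °C.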

Staphylococcus aureus [5] = experiment: Antimicrobial activity against Staphylococcus aureus ATCC 29213 at 4 ug/disk by disk diffusion method; format: functional, organism-based
Candida albicans [6] = experiment: Antimicrobial activity against Candida albicans ATCC 10231 at 4 ug/disk by disk diffusion method; format: functional; conditions: read-out: DIZ
Bacillus subtilis [7] = experiment: Antimicrobial activity against Bacillus subtilis ATCC 6633 at 4 ug/disk by disk diffusion method; format: functional, organism-based
Rattus norvegicus [8] = experiment: Antiinflammatory activity in Sprague-Dawley rat assessed as inhibition of carrageenan-induced paw edema at 50 to 70 mg/kg, sc administered 1 hr before carrageenan challenge measured after 1 hr relative to control; format: functional; conditions: dose mg/kg 50-70; route subcutaneous
Procedure, shortened: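 One hour later, baseline right hind paw volume was taken, then 0.05 mL of 1% carrageenan in sterile pyrogen-free 0.9% NaCl was injected into the plantar aponeurosis. Paw volume was read by water plethysmometer at 1, 2, 3 and 4 h. % inhibition = (1 − Rt/Rc) × 100 against carrageenan-only controls (n=5).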

Rattus norvegicus [9] = experiment: Antiinflammatory activity in Sprague-Dawley rat assessed as inhibition of carrageenan-induced paw edema at 50 to 70 mg/kg, sc administered 1 hr before carrageenan challenge measured after 4 hrs relative to control; conditions: dose mg/kg 50-70; route subcutaneous
Bacillus subtilis [10] = experiment: Antimicrobial activity against Bacillus subtilis ATCC 6633 after 24 hrs by microdilution assay; format: functional; conditions: ATCC 6633, 24 h
Procedure, shortened: (§2)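 MIC by micro-dilution per NCCLS 1997. Bacteria were subcultured overnight on Mueller-Hinton agar at 37 °C and passaged at least twice. Compounds were serially two-fold diluted in DMSO (1024 down to 16 stock levels) and mixed with sterile nutrient agar, then inoculum was added to the wells. MIC is the lowest concentration giving complete inhibition of macroscopic growth. Controls were DMSO, organism alone and medium alone.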

Rattus norvegicus [11] = experiment: Antiinflammatory activity in Sprague-Dawley rat assessed as inhibition of carrageenan-induced paw edema at 50 to 70 mg/kg, sc administered 1 hr before carrageenan challenge measured after 3 hrs relative to control; conditions: dose mg/kg 50-70; route subcutaneous
Rattus norvegicus [12] = experiment: Antiinflammatory activity in Sprague-Dawley rat assessed as inhibition of carrageenan-induced paw edema at 50 to 70 mg/kg, sc administered 1 hr before carrageenan challenge measured after 2 hrs relative to control; conditions: dose mg/kg 50-70; route subcutaneous
Mycolicibacterium phlei [13] = experiment: Antimicrobial activity against Mycobacterium phlei ATCC 10142 at 25 ug/disk by disk diffusion method; format: functional, organism-based
Procedure, shortened: (§3)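 Disc diffusion sensitivity test as per Bauer et al. Bacteria were subcultured on Mueller-Hinton agar overnight at 37 °C; Candida on SDA at 35 °C for 24-48 h, each passaged at least twice. DMSO served as solvent control; amoxicillin and fluconazole were references. Read-out was the inhibition zone.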

Pseudomonas aeruginosa [14] = experiment: Antimicrobial activity against Pseudomonas aeruginosa ATCC […] after 24 hrs by microdilution assay; format: functional; procedure, shortened: as §2
Escherichia coli [15] = experiment: Antimicrobial activity against Escherichia coli ATCC 25922 after 24 hrs by microdilution assay; format: functional; conditions: ATCC 25922, 24 h
Procedure, shortened: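 MIC by microdilution following NCCLS 1997 guidelines. Bacteria were subcultured on Mueller-Hinton agar overnight at 37 °C and passaged at least twice. Compounds were serially two-fold diluted in DMSO (1024 down to 16), mixed with nutrient agar, and inoculated. MIC was the lowest concentration with no macroscopic growth. DMSO, organism-only and medium-only controls were included, with amoxicillin as reference.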

Bacillus subtilis [16] = experiment: Antimicrobial activity against Bacillus subtilis ATCC 6633 at 25 ug/disk by disk diffusion method; format: functional; conditions: read-out: DIZ; procedure, shortened: as §3
Candida albicans [17] = experiment: Antimicrobial activity against Candida albicans ATCC 10231 at 25 ug/disk by disk diffusion method; format: functional, organism-based; procedure, shortened: as §3
Pseudomonas aeruginosa [18] = experiment: Antimicrobial activity against Pseudomonas aeruginosa ATCC […] at 25 ug/disk by disk diffusion method; format: functional; conditions: read-out: DIZ; procedure, shortened: as §3
Staphylococcus aureus [19] = experiment: Antimicrobial activity against Staphylococcus aureus ATCC 29213 after 24 hrs by microdilution assay; format: functional; conditions: ATCC 29213, 24 h; procedure, shortened: as §1
Escherichia coli [20] = experiment: Antimicrobial activity against Escherichia coli ATCC 25922 at 25 ug/disk by disk diffusion method; format: functional; conditions: read-out: DIZ; procedure, shortened: as §3
Staphylococcus aureus [21] = experiment: Antimicrobial activity against Staphylococcus aureus ATCC 29213 at 25 ug/disk by disk diffusion method; format: functional; conditions: read-out: DIZ; procedure, shortened: as §3
Mycolicibacterium phlei [22] = experiment: Antimicrobial activity against Mycobacterium phlei ATCC 10142 at 20 ug/disk by disk diffusion method; format: functional, organism-based; procedure, shortened: as §3
Pseudomonas aeruginosa [23] = experiment: Antimicrobial activity against Pseudomonas aeruginosa ATCC […] at 20 ug/disk by disk diffusion method; format: functional, organism-based; procedure, shortened: as §3
Escherichia coli [24] = experiment: Antimicrobial activity against Escherichia coli ATCC 25922 at 20 ug/disk by disk diffusion method; format: functional, organism-based; procedure, shortened: as §3
Bacillus subtilis [25] = experiment: Antimicrobial activity against Bacillus subtilis ATCC 6633 at 20 ug/disk by disk diffusion method; format: functional; conditions: read-out: DIZ; procedure, shortened: as §3
Candida albicans [26] = experiment: Antimicrobial activity against Candida albicans ATCC 10231 at 20 ug/disk by disk diffusion method; format: functional, organism-based; procedure, shortened: as §3
Staphylococcus aureus [27] = experiment: Antimicrobial activity against Staphylococcus aureus ATCC 29213 at 20 ug/disk by disk diffusion method; format: functional, organism-based; procedure, shortened: as §3

| Compound | inhibition (INH) (Rattus norvegicus [8]) [%] | inhibition (INH) (Rattus norvegicus [9]) [%] | inhibition (INH) (Rattus norvegicus [11]) [%] | inhibition (INH) (Rattus norvegicus [12]) [%] | further results |
| --- | --- | --- | --- | --- | --- |
| OC(Cn1cncn1)(Cn1cncn1)c1ccc(F)cc1F [FLUCONAZOLE] | – | – | – | – | diameter of the inhibition zone (DIZ) (Mycolicibacterium phlei [1]): inactive; diameter of the inhibition zone (DIZ) (Pseudomonas aeruginosa [2]): inactive; diameter of the inhibition zone (DIZ) (Escherichia coli [3]): inactive; MIC (Candida albicans [4]): 512 µg/mL (≈ 1670 µM); diameter of the inhibition zone (DIZ) (Staphylococcus aureus [5]): inactive; zone of inhibition at 4 µg/disc (Candida albicans [6]): 20 mm; diameter of the inhibition zone (DIZ) (Bacillus subtilis [7]): inactive |
| O=c1/c(=C/c2ccccc2)sc2nc3c(c(-c4ccccc4)cn3-c3ccc(Cl)c(Cl)c3)c(=S)n12 | 0 | – | – | – | – |
| Cc1c(-n2c(-c3ccccc3)c(-c3ccccc3)c3c(=S)n4c(=O)/c(=C/c5ccccc5)sc4nc32)n(C)n(-c2ccccc2)c1=O | 1.74 | – | – | – | – |
| S=c1[nH]c(=S)c2c(-c3ccccc3)c(-c3ccccc3)n(Cc3ccccc3)c2[nH]1 | 2.608 | 27.61 | 13.23 | 5.38 | MIC (Bacillus subtilis [10]): 512 µg/mL (≈ 1200 µM) |
| CC1(C)S[C@@H]2[C@H](NC(=O)[C@H](N)c3ccc(O)cc3)C(=O)N2[C@H]1C(=O)O [AMOXICILLIN] | – | – | – | – | MIC (Bacillus subtilis [10]): 64 µg/mL (≈ 175 µM); diameter of the inhibition zone (DIZ) (Mycolicibacterium phlei [13]): inactive; MIC (Pseudomonas aeruginosa [14]): 64 µg/mL (≈ 175 µM); MIC (Escherichia coli [15]): 256 µg/mL (≈ 701 µM); zone of inhibition at 25 µg/disc (Bacillus subtilis [16]): 12 mm; diameter of the inhibition zone (DIZ) (Candida albicans [17]): inactive; zone of inhibition at 25 µg/disc (Pseudomonas aeruginosa [18]): 12 mm; MIC (Staphylococcus aureus [19]): 16 µg/mL (≈ 43.8 µM); zone of inhibition at 25 µg/disc (Escherichia coli [20]): 13 mm; zone of inhibition at 25 µg/disc (Staphylococcus aureus [21]): 13 mm |
| S=c1[nH]c(=S)c2c(-c3ccccc3)cn(-c3ccc(Cl)c(Cl)c3)c2[nH]1 | 1.73 | 26 | 12.53 | 4.48 | – |
| Cc1c(-n2c(-c3ccccc3)c(-c3ccccc3)c3c(N)nc(=S)[nH]c32)n(C)n(-c2ccccc2)c1=O | 0 | 64.28 | 73.34 | 0 | – |
| Cc1c(-n2c(N)c(C#N)c(-c3ccccc3)c2-c2ccccc2)n(C)n(-c2ccccc2)c1=O | 9.5 | 64.68 | 62.62 | 36.53 | MIC (Bacillus subtilis [10]): 512 µg/mL (≈ 1150 µM); diameter of the inhibition zone (DIZ) (Mycolicibacterium phlei [22]): inactive; diameter of the inhibition zone (DIZ) (Pseudomonas aeruginosa [23]): inactive; diameter of the inhibition zone (DIZ) (Escherichia coli [24]): inactive; zone of inhibition at 20 µg/disc (Bacillus subtilis [25]): 10 mm; diameter of the inhibition zone (DIZ) (Candida albicans [26]): inactive; diameter of the inhibition zone (DIZ) (Staphylococcus aureus [27]): inactive |
| Nc1nc(=S)[nH]c2c1c(-c1ccccc1)cn2-c1ccc(Cl)c(Cl)c1 | 6.08 | 76.82 | 95.95 | 95.38 | – |
| Cc1c(-n2c(-c3ccccc3)c(-c3ccccc3)c3c(=N)n(-c4ccccc4)c(=S)[nH]c32)n(C)n(-c2ccccc2)c1=O | 1.98 | – | – | – | – |
| Cc1c(-n2c(-c3ccccc3)c(-c3ccccc3)c3c(=S)[nH]c(=S)[nH]c32)n(C)n(-c2ccccc2)c1=O | 0 | 28.8 | 14.1 | 3.94 | – |
| N#Cc1c(-c2ccccc2)c(-c2ccccc2)n(Cc2ccccc2)c1N | 3.04 | 23.8 | 12.59 | 4.23 | – |
| N#Cc1c(-c2ccccc2)cn(-c2ccc(Cl)c(Cl)c2)c1N | 2.17 | 19.04 | 13.88 | 12.3 | – |
| O=c1/c(=C/c2ccccc2)sc2nc3c(c(-c4ccccc4)c(-c4ccccc4)n3Cc3ccccc3)c(=S)n12 | 3.498 | – | – | – | – |
| NNc1nc(N)c2c(-c3ccccc3)c(-c3ccccc3)n(Cc3ccccc3)c2n1 | 10.43 | 79.04 | 73.9 | 61.15 | – |
| NNc1nc(N)c2c(-c3ccccc3)cn(-c3ccc(Cl)c(Cl)c3)c2n1 | 14.78 | 67.43 | 95.58 | 30 | – |
| N=c1c2c(-c3ccccc3)cn(-c3ccc(Cl)c(Cl)c3)c2[nH]c(=S)n1-c1ccccc1 | 42 | 68.57 | 76.83 | 48.07 | – |
| CC(C)Cc1ccc(C(C)C(=O)O)cc1 (stereo not drawn) [IBUPROFEN] | 6.08 | 69.52 | 60.66 | 45 | – |
| Nc1nc(=S)[nH]c2c1c(-c1ccccc1)c(-c1ccccc1)n2Cc1ccccc1 | 1.73 | 24.76 | 13.97 | 3.84 | MIC (Bacillus subtilis [10]): 512 µg/mL (≈ 1250 µM); MIC (Staphylococcus aureus [19]): 256 µg/mL (≈ 627 µM) |
